Screening data deposited in PubChem BioAssay by several laboratories.
Diaphorase act = compounds boosting diaphorase resazurin reduction – biochemical, uHTS, resorufin fluorescence, counter-screen for diaphorase-coupled primary assays, primary screen | Diaphorase/resazurin coupled assay, 16 min; stronger effect = higher value; 1 = vehicle wells, 0 = NADH-free wells | activation factor at 20 µM | 190,000 tested, 0.005% active | AID 1229, 2008;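 active = diaphorase activity raised at least twofold by the compound at 20 µM; inactive = activation factor below 2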
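Material: bacterial diaphorase enzyme (C. kluyveri); amount: enzyme 0.07 U/mL final; reagent: NADH substrate 0.114 mM plus resazurin dye 0.1 mM, final; doses: single compound dose of 20 µM, 1% DMSO final; timing: 16 min enzyme reaction, ambient temperature; measured by: fluorescence of resorufin, 544 nm excitation, 590 nm emission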
L major viab = Leishmania major promastigote growth inhibition, primary screen; 200,000 tested, 9% active; Leishmania major promastigotes, resazurin fluorescence viability; AID 1063, 2008; inhibition, % at 10 µM;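 also: promastigotes grown with compound for 44 hours at 28 °C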
G6PDH counter = L. mesenteroides G6PDH inhibitors, counter-screen for G6PDH-coupled screening assays, biochemical, Leuconostoc mesenteroides enzyme; inhibition, % at 5 µM; glucose-6-phosphate dehydrogenase [Leuconostoc mesenteroides]; Purified L. mesenteroides G6PDH, diaphorase/resazurin coupled fluorescence, 45 min; 200,000 tested, 0.12% active
Diaph inh CS = diaphorase inhibitors and chemical oxidizers, primary screen, counter-screen for diaphorase-coupled primary assays, biochemical, uHTS, resorufin fluorescence | diaphorase resazurin-to-resorufin fluorescence, NADH, 16 min; bacterial (C. kluyveri) enzyme, not human | inhibition, % at 20 µM | 190,000 tested, 0.69% active | AID 1217, 2008;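 active = primary screen inhibition at 20 µM above a set limit, cut at about 50% in these data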;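 also: plate controls were DMSO with full reaction for no effect and wells lacking NADH for full effect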
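material = Clostridium kluyveri diaphorase enzyme | amount = 0.14 U/mL diaphorase, enzyme working solution | schedule = incubation 16 min, room temperature | detection = fluorescence of resorufin formed from resazurin, Ex 544/Em 590 nm | benchmarks = positive control minus NADH, DMSO neutral control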
WT yeast gro inh = growth inhibition of WT strain, primary screen, mitochondrial fusion inhibitor project, WT and mutant strains, chemical genetic | mitochondrial fusion phenotypic screen | inhibition, % at 10 µM | 190,000 tested, 2.1% active | AID 1362, 2008; in the data active = inhibition above about 58%; tested in S. cerevisiae
* marks the source's active call; other numbers are inactive results; . = no result given. Compounds with a hit are over-represented: about 11% of the library has one in this group of screens. Rule as the data show it, unless noted: active = inhibition above about 50%; inactive = the rest.

SMILES	Diaphorase act	L major viab	G6PDH counter	Diaph inh CS	WT yeast gro inh
O=C(c1ccc(F)cc1)C(CCCCCC(CN1CCOCC1)C(=O)c1ccc(F)cc1)CN1CCOCC1 (centres undefined)	0.9	99*	4	12	6
CCCCN(C(=O)c1cccc2c(=O)c(C)c(-c3ccccc3)oc12)c1ccccc1	0.9	73*	0	13	78*
CN(C)c1ccc2nc3ccc(=[N+](C)C)cc-3sc2c1	1.2	100*	1	-22	33
CCC/C(O)=C1\C(=O)CC(C)(C)CC1=Nc1ccccc1O	0.8	5	13	22	-4
Cc1cccc2c(=O)cc(C)n(Cc3ccccc3)c12	0.7	59*	-2	26	18
Cc1cccc(Nc2nc(NCc3ccco3)c3ccccc3n2)c1	1.4	100*	-10	-43	98*
OC1CCN(c2cc(-c3ccccc3)nc3cc(-c4ccc(F)cc4)nn23)CC1	0.7	19	8	29	-16
Cc1noc(C)c1COc1ccc(C(=O)OCC(N)=O)cc1	0.9	3	0	13	-9
Oc1ccccc1CN(Cc1ccco1)CC(O)COCc1ccc(Cl)cc1 (centres undefined)	0.8	5	7	17	68*
CCCCCCC(=O)N/N=C1\CCCc2ccccc21	0.8	0	6	24	6
CCOC(=O)c1ccc2ncc(C(=O)OCC)c(NCCCN3CCOCC3)c2c1	1.1	60*	4	-7	19
c1ccc(C[n+]2cccc3c4ccccc4ccc32)cc1	1.1	97*	3	-12	4
Cc1cccc(C(=O)O/N=C(\N)c2cccc([N+](=O)[O-])c2)c1	0.9	5	4	8	-1
COc1ccc(NC(=S)N2C3CCC2CC(NC(=O)NC24CC5CC(CC(C5)C2)C4)C3)c(OC)c1 (centres undefined)	0.8	-3	-27	18	15
CCCOc1ccc(N2C(=O)CC(N3CCN(CCN=CC4C(=O)CC(C)(C)CC4=O)CC3)C2=O)cc1 (centres undefined)	1	3	4	-2	-2
Cc1cccc(C(=O)O/N=C/c2c(N3CCOCC3)n(C)c3ccccc23)c1	0.8	99*	4	17	-5
Cc1ccc2cc(CCNC(=O)Cc3cccs3)c(=O)[nH]c2c1	0.9	0	9	15	-8
CSCCC(NC(N)=O)C(=O)Nc1cccc(S(=O)(=O)N2CCOCC2)c1 (centres undefined)	0.9	-7	2	7	-12
CCOc1ccccc1N(CC(=O)Nc1ccc(S(=O)(=O)N2CCOCC2)cc1)S(=O)(=O)c1ccc(Cl)cc1	0.8	43	-3	17	-12
Cc1ccc(-c2csc(NC(=O)CCCc3cccs3)n2)cc1	0.9	9	11	15	12
COc1cc([N+](=O)[O-])ccc1NC(=O)CCN1C(=O)C2C3CCC(C3)C2C1=O (centres undefined)	0.9	56*	14	14	8
O=C1C(Cc2ccc(Br)cc2)SC(=Nc2ccccc2)N1c1ccccc1 (centres undefined)	0.7	54*	4	26	39
CCOC(=O)c1c(C)oc2c1c(C=NCC1CCCO1)c(O)c1ccccc12 (centres undefined)	0.3	98*	50*	75*	-9
C[N+](C)(CC#Cc1ccccc1)CC(=O)c1ccccc1	1	-3	8	2	-18
Cc1ccc(S(=O)(=O)N2CCN(CC(=O)NC3CCCc4ccccc43)CC2)cc1C (centres undefined)	0.8	98*	10	20	49
SMILES	Diaphorase act	L major viab	G6PDH counter	Diaph inh CS	WT yeast gro inh
COC(=O)c1sccc1N(C)S(C)(=O)=O	1.2	0	16	-23	-5
COc1ccc(-n2c(SCC(N)=O)nc3sc4c(c3c2=O)CCC4)cc1	0.9	-5	13	9	4
CN1CCN(/N=C/c2ccc(N(C)c3ccccc3)cc2)CC1	0.9	83*	14	14	-3
CCOC(=O)c1c(-n2c(C)cc(C=O)c2C)sc2c1CCCC2	0.7	96*	-1	30	-13
COCCN(Cc1cc2cc(C)ccc2nc1Cl)C(=O)Nc1ccccc1OC	.	-5	20	.	5
O=C(CCCN1C(=O)/C(=C\c2ccccc2)SC1=S)Nc1ccc(O)cc1	.	39	8	.	-13
COc1cc(OC)c(OC)cc1CN(C)C(c1ccccc1)c1nnnn1-c1ccccc1C (centres undefined)	0.7	16	8	25	24
Nc1c(C(=O)OCC2CCCO2)c2nc3ccccc3nc2n1C1CCCC1 (centres undefined)	0.7	51*	3	29	-4
COc1n[nH]c(C(=O)Nc2nc3ccccc3s2)c1[N+](=O)[O-]	0.7	70*	10	28	27
CCOc1ccccc1C(=O)N1CCN(c2cccc(Cl)c2)CC1	0.9	6	-27	15	17
N#C/C(=C\c1ccncc1)c1nc2ccccc2[nH]1	0.9	59*	7	11	-7
O=C(/C=C/c1cccs1)Nc1nccs1	1.1	0	4	-6	5
O=C(CCc1ccccc1)Nc1ccccc1	.	-6	10	.	0
CC(C)(C)C(=O)Nc1nc(=S)ss1	0.9	0	15	10	15
CCOc1ccccc1N(CC(=O)Nc1cc(OC)ccc1OC)S(C)(=O)=O	1	84*	6	0	-8
COc1ccc(-n2cnnc2SCC(=O)NC2CCCc3ccccc32)cc1 (centres undefined)	0.8	69*	2	19	-10
Cc1ccc(CNC(=O)C2CCN(S(=O)(=O)c3cnc[nH]3)CC2)cc1	0.9	-4	1	12	3
COc1cc(COCC(O)CN2CCN(CCN3C(=O)c4cccc5cccc(c45)C3=O)CC2)cc(OC)c1OC (centres undefined)	1.2	13	0	-19	26
COc1c(Cl)cnn(-c2ccc(C)cc2)c1=O	1	-2	23	-2	-19
O=C(Nc1cccc(Cl)c1)N1CCN(C/C=C/c2ccccc2)CC1	0.9	4	0	7	7
Cc1nn(-c2cc(N3CCNCC3)ccc2[N+](=O)[O-])c(=O)c2ccccc12	1	67*	17	1	-3
CCn1c(SCC(=O)Nc2ccc(N3CCOCC3)c(Cl)c2)nnc1-c1ccc(N)cc1	0.9	73*	0	12	2
CCN(CC)C(=O)N1CCN(Cc2ccc3c(c2)OCO3)CC1	1	2	11	0	7
CN1CCN(/C=N/C2=C(C#N)C(c3ccccc3)C3=C(CC(C)(C)CC3=O)O2)CC1 (centres undefined)	1	75*	2	4	8
COc1ccc(C2=CSC3=NNC4(CCCCC4)NN23)cc1	0.9	67*	0	7	17
Cc1nc(OCc2ccccc2)c2sc3nc4c(cc3c2n1)COC(C)(C)C4	0.8	12	9	16	-1
O=C(/C=C/c1c(F)cccc1Cl)Nc1ccncc1	0.9	43	-2	11	24
O=C(Nc1ccc([N+](=O)[O-])cc1)c1cn(-c2ccccc2)nc1-c1cc2ccccc2o1	1	56*	6	-2	-3
